Laboratory results: ChEMBL document CHEMBL3739301, “Design, synthesis and biological evaluation of tricyclic diterpene derivatives as novel neuroprotective agents against ischemic brain injury” (Eur J Med Chem, 2015)
Active and inactive are the calls of the source. The calls are words filed in the database; no cut-off is given here.

What was measured:
Rattus norvegicus [1] = assay: Anti-ischemic activity in Sprague-Dawley rat transient middle cerebral artery occlusion model assessed as reduction in neurological deficit at 10 mg/kg, iv administered for 2 to 6 hrs post middle cerebral artery occlusion measured at 24 hrs; format: functional, organism-based
Summary of the method: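 Male SD rats (260–280 g); intraluminal nylon suture (~0.26 mm, round tip) occluded MCA for 2 h, then withdrawn for reperfusion, body temperature held at 37 °C. Given iv at 2, 4 and 6 h after ischemia onset; 10 mg/kg in DMSO or 3 mg/kg in saline; DMSO or saline vehicle controls. Neurological score at 24 h after MCAO; n = 8–12, mean ± SD.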

[2] = Neuroprotective activity against glutamate-induced neuronal cell death in Sprague-Dawley rat CGN cells assessed as cell viability at 10 uM preincubated for 24 hrs followed by glutamate challenge measured after 24 hrs by MTT assay (reference value: 40.4%); format: functional; details: read-out: Activity
[3] = Cytotoxicity against Sprague-Dawley rat CGN cells at <10 uM after 72 hrs by MTT assay; format: cell-based
Summary of the method: (§1)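 Primary cerebellar granule neurons from 8-day SD rat pups; cytosine arabinoside […] added at 24 h, used at DIV 6–8. Cells exposed to a concentration series for 72 h, 0.1% DMSO final. Viability by MTT (0.5 mg/ml, 4 h, 37 °C); formazan dissolved in DMSO, OD 570 nm. n = 3, mean ± SD.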

[4] = Neuroprotective activity against oxygen-glucose deprivation-induced neuronal cell death in Sprague-Dawley rat CGN cells at 10 uM preincubated for 24 hrs followed by induction of oxygen-glucose deprivation measured after 24 hrs relative to control; format: functional
[5] = Neuroprotective activity against nutrient deprivation-induced neuronal cell death in Sprague-Dawley rat CGN cells at 10 uM preincubated for 24 hrs followed by induction of nutrient deprivation measured after 24 hrs relative to control; format: functional
Summary of the method: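 Primary rat cerebellar granule neurons (8-day-old Sprague-Dawley pups, DIV 6-8) pretreated 24 h with compound (0.1% DMSO final), then deprived of B27 serum substitute for 24 h. MTT viability (0.5 mg/ml, 4 h) read at 570 nm against control = 100%; neuroprotection percentage derived from the basal deprived value; mean ± SD, n = 3.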

[6] = Cytotoxicity against Sprague-Dawley rat CGN cells at 50 to 100 uM after 72 hrs by MTT assay; format: cell-based; summary of the method: as §1
neuronal [7] = assay: Neuroprotective activity against glutamate-induced neuronal cell death in Sprague-Dawley rat CGN cells assessed as increase in SOD level at 10 uM preincubated for 24 hrs followed by glutamate challenge measured after 24 hrs; format: functional, cell-based
[8] = Neuroprotective activity in Sprague-Dawley rat CGN cells assessed as upregulation of HO-1 expression after 24 hrs by Western blot analysis; format: functional, cell-based
Summary of the method: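 Primary granule neurons treated with a concentration series for 24 h, lysed in RIPA buffer, protein by BCA. Separated on 15% SDS-PAGE, transferred to PVDF, blocked in 5% BSA. Primary antibody overnight at 4 °C, secondary 30 min at room temperature; chemiluminescent detection. HO-1 quantified by densitometry normalized to β-actin. n = 3, mean ± SD.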

Rattus norvegicus [9] = assay: Anti-ischemic activity in Sprague-Dawley rat transient middle cerebral artery occlusion model assessed as reduction in infarct volume at 10 mg/kg, iv administered for 2 to 6 hrs post middle cerebral artery occlusion measured at 24 hrs by TTC staining-based morphometric analysis; format: organism-based; design: scale not given: the % may be the effect or the level left; details: in vivo
Summary of the method: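 Male Sprague-Dawley rats (260-280 g), middle cerebral artery occluded 2 h by intraluminal nylon monofilament, then reperfused; body temperature held at 37 C. Drug given iv at 2, 4 and 6 h after ischemia onset (test agent in DMSO, edaravone in saline; vehicle controls). Neurological scoring at 24 h; 2 mm coronal slices stained with 2% TTC 20 min at 37 C, formalin-fixed; infarct volume by morphometry; n = 8-12.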

[10] = Neuroprotective activity against oxygen-glucose deprivation-induced neuronal cell death in Sprague-Dawley rat CGN cells assessed as cell viability at 10 uM preincubated for 24 hrs followed by induction of oxygen-glucose deprivation measured after 24 hrs by MTT assay (reference value: 48.7%); format: functional; details: read-out: Activity
Rattus norvegicus [11] = assay: Antioxidant activity in Sprague-Dawley rat transient middle cerebral artery occlusion model assessed as […] in SOD level in ipsilateral cortex at 10 mg/kg, iv measured at 24 hrs post middle cerebral artery occlusion; format: functional, organism-based
Summary of the method: (§2)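 Rat tMCAO: 2 h suture occlusion, then reperfusion. Dosing iv at 2, 4 and 6 h after onset, 10 mg/kg (DMSO) or 3 mg/kg (saline). At 24 h the ipsilateral cortex was lysed in RIPA buffer and protein quantified by BCA. GSH concentration and SOD activity were then measured with commercial kits.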

[12] = Neuroprotective activity against glutamate-induced neuronal cell death in Sprague-Dawley rat CGN cells at 10 uM preincubated for 24 hrs followed by glutamate challenge measured after 24 hrs relative to control; format: functional
neuronal [13] = assay: Neuroprotective activity against glutamate-induced neuronal cell death in Sprague-Dawley rat CGN cells assessed as increase in GSH level at 10 uM preincubated for 24 hrs followed by glutamate challenge measured after 24 hrs; format: functional, cell-based
Summary of the method: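 Granule neurons pretreated 24 h with […] compound, then […] for 24 h. Lysed in buffer containing protease inhibitor cocktail; protein determined by BCA. SOD activity and GSH level measured with commercial kits. n = 3, mean ± SD.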

[14] = Neuroprotective activity against oxygen-glucose deprivation-induced neuronal cell death in Sprague-Dawley rat CGN cells assessed as cell viability at 1 uM preincubated for 24 hrs followed by induction of oxygen-glucose deprivation measured after 24 hrs by MTT assay (reference value: 48.7%); format: functional; details: read-out: Activity
Rattus norvegicus [15] = assay: Antioxidant activity in Sprague-Dawley rat transient middle cerebral artery occlusion model assessed as […] in GSH level in ipsilateral cortex at 10 mg/kg, iv measured at 24 hrs post middle cerebral artery occlusion; format: functional, organism-based; summary of the method: as §2
neuronal [16] = assay: Neuroprotective activity against glutamate-induced neuronal cell death in Sprague-Dawley rat CGN cells assessed as increase in cell viability preincubated for 24 hrs followed by glutamate challenge measured after 24 hrs by MTT assay; format: functional, cell-based
Rattus norvegicus [17] = assay: Toxicity in Sprague-Dawley rat transient middle cerebral artery occlusion model at 10 mg/kg, iv; format: organism-based; details: in vivo
[18] = Permeability of the compound at 25 ug/ml after 18 hrs by PAMPA assay; format: ADME; details: read-out: permeability

SMILES: CCCCNC(=O)c1cc2c(cc1OC)[C@@]1(C)CC[C@H](O)C(C)(C)[C@@H]1CC2
- Activity (Rattus norvegicus [1]): Active
- viability at 10 µM [2]: 94.1%
- Activity [3]: Non-toxic
- Activity [4]: 75.4%
- Activity [5]: 25.9%
- Activity [6]: Toxic
- Activity (neuronal [7]): Active
- Activity [8]: Dose-dependent effect
- Activity (Rattus norvegicus [9]): 44%
- viability at 10 µM [10]: 87.4%
- Activity (Rattus norvegicus [11]): Active
- Activity [12]: 90.1%
- Activity (neuronal [13]): Active
- viability at 1 µM [14]: 58.9%
- Activity (Rattus norvegicus [15]): Active
- Activity (neuronal [16]): Dose-dependent effect
- Activity (Rattus norvegicus [17]): Non-toxic
- Papp at 18 h, 25 ug/ml [18]: 11.3 ×10⁻⁶ cm/s
